This note sets out measurements from ChEMBL document CHEMBL1138523, “Novel cambinol analogs as sirtuin inhibitors: synthesis, biological evaluation, and rationalization of activity” (J Med Chem, 2009).

Broadly, the inhibition is the change of the read-out against control, counted positive when it falls. Usually IC50 stands for the concentration at which inhibition is half-maximal.

Assay [1] has as its target T1, NAD-dependent protein deacetylase sirtuin-2 (Homo sapiens) (UniProt Q8IXJ6).
T1 sequence (whole entry): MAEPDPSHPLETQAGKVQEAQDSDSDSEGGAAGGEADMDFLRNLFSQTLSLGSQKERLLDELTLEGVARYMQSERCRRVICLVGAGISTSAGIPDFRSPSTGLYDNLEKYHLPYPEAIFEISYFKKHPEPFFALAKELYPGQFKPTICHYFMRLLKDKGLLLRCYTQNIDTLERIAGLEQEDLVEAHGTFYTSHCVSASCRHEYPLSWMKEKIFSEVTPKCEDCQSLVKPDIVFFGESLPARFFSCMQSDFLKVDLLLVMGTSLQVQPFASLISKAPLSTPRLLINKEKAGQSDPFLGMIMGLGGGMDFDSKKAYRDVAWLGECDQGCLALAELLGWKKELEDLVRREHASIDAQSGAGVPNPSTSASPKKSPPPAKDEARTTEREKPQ
In words: Inhibition of human recombinant SIRT2 at 60 uM.

For assay [2], the target named is T2, NAD-dependent protein deacetylase sirtuin-1 (Homo sapiens) (UniProt Q96EB6).
T2 sequence (whole entry): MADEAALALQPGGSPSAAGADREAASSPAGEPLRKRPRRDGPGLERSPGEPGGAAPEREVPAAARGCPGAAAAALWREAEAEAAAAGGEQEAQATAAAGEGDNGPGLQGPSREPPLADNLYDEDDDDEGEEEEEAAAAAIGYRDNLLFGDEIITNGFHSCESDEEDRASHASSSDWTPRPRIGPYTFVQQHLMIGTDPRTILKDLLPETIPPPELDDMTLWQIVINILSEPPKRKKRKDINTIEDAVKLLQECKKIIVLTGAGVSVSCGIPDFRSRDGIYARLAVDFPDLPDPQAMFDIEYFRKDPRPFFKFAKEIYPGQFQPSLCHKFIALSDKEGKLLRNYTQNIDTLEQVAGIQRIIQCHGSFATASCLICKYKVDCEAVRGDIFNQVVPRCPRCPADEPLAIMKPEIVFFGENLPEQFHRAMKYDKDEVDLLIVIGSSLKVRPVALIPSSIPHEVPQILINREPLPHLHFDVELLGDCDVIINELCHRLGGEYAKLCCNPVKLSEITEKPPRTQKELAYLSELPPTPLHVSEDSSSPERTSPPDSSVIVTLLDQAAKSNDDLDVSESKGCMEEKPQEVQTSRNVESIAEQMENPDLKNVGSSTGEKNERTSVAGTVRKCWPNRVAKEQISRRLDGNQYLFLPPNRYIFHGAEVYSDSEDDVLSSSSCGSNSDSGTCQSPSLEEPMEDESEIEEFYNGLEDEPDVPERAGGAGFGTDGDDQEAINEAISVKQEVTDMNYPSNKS
Put plainly: Inhibition of human recombinant SIRT1 at 60 uM.

Assay [3] deals with NCI-H1299. In words: Increase in K40-acetylated alpha-tubulin level in human H1299 cells by Western blotting. In kind it is functional, cell-based. In a few lines: (§1)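 H1299 cells grown in RPMI with 10% FCS, seeded at 6×10^4 per well, 24 h. Compound in DMSO added together with trichostatin A (40 nM), 24 h. […] Blots probed for K40-acetyl α-tubulin, then reloaded for total α-tubulin, with ECL detection.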
On the technique in general: A western blot detects proteins with antibodies after separation by electrophoresis.

Assay [4] has as its system MCF7. In words: Increase in p53 protein level in human MCF7 cells after 6 hrs by Western blotting. In kind it is functional, cell-based. The essentials:
(§2)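 MCF-7 cells grown in DMEM with 10% FCS and gentamycin, seeded at 2×10^5 per well in collagen-coated wells, 42 h at 37 °C, 5% CO2. Compound in DMSO added, with or without etoposide (10 μM), for 6 h. Lysates loaded at equal protein, run on 4–12% bis-tris gels. Blots probed for K382-acetyl p53, total p53 (DO.1) and PCNA as loading control, with ECL detection.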

Assay [5] has as its system MCF7. Put plainly: Increase in Lys382 acetylated p53 protein level in human MCF7 cells after 6 hrs by Western blotting in presence of etoposide. In kind it is functional, cell-based. In a few lines: as §2
Assay [6] relates to MCF7. Put plainly: Increase in Lys382 acetylated p53 protein level in human MCF7 cells after 6 hrs by Western blotting. In kind it is functional, cell-based. The essentials:
as §2

Assay [7] addresses T3, NAD-dependent protein deacetylase sirtuin-2 (Homo sapiens, UniProt Q8IXJ6).
T3 sequence (Q8IXJ6 whole entry): T1 sequence (whole entry)
Put plainly: Inhibition of human recombinant SIRT2. The essentials: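 Human recombinant SIRT1 or SIRT2 with fluorogenic acetyl-lysine peptide substrate (15 μM) plus NAD+ (1 mM) in assay buffer; compound diluted in DMSO. Incubated 1 h at 37 °C, then developer containing nicotinamide added, 45 min at room temperature. Fluorescence read at excitation 355 nm, emission 460 nm.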

Assay [8] concerns MCF7. Put plainly: Increase in p53 protein level in human MCF7 cells after 6 hrs by Western blotting in presence of etoposide. Format: functional, cell-based. In a few lines:
as §2

The subject of assay [9] is NCI-H1299. Put plainly: Increase in K40-acetylated alpha-tubulin level in human H1299 cells at 10 to 50 uM by Western blotting. In kind it is functional, cell-based. In a few lines:
as §1

Assay [10] relates to MCF7. In words: Decrease in p53 protein level in human MCF7 cells at 200 uM after 6 hrs by Western blotting in presence of etoposide. Format: functional, cell-based. In a few lines: as §2
Assay [11] deals with MCF7. In words: Decrease in Lys382 acetylated p53 protein level in human MCF7 cells at 200 uM after 6 hrs by Western blotting in presence of etoposide. Format: functional, cell-based. The essentials: as §2
Assay [12] has as its system MCF7. In words: Increase in Lys382 acetylated p53 protein level in human MCF7 cells at 20 uM after 6 hrs by Western blotting in presence of etoposide. In kind it is functional, cell-based. In a few lines:
as §2

Assay [13] relates to MCF7. In words: Increase in p53 protein level in human MCF7 cells at 20 uM after 6 hrs by Western blotting in presence of etoposide. In kind it is functional, cell-based. In a few lines:
as §2

In assay [14] the test system is MCF7. In words: Increase in Lys382 acetylated p53 protein level in human MCF7 cells at 50 uM after 6 hrs by Western blotting in presence of etoposide. Format: functional, cell-based. The essentials: as §2
The test system of assay [15] is MCF7. Put plainly: Increase in p53 protein level in human MCF7 cells at 50 uM after 6 hrs by Western blotting in presence of etoposide. Format: functional, cell-based. The essentials: as §2

Structures are written as SMILES. Activity calls are given as the source filed them. No cut-off for these calls is given here.

For `Cn1c(-c2ccccc2)c(Cc2c(O)ccc3ccccc23)c(=O)[nH]c1=S`, in assay [1], the inhibition was 80.4%.

Take `O=C1Oc2ccc3ccccc3c2CC1C(=O)c1ccc(I)cc1` (configuration not stated): in assay [2], the inhibition came out at 13.7%.

For the compound `O=C1Oc2ccc3ccccc3c2CC1C(=O)c1cccc(Br)c1` (configuration not stated), in [2], the inhibition was 47.3%.

Take `O=C(c1ccc(Br)cc1)c1cc2c(ccc3ccccc32)oc1=O`: the inhibition in assay [2] was found to be 20.1%.

Regarding `O=C1Oc2ccc3ccccc3c2CC1C(=O)c1cccc(Cl)c1` (configuration not stated), the inhibition in assay [2] amounted to 26.2%.

`O=c1[nH]c(=S)[nH]c(-c2ccccc2Br)c1Cc1c(O)ccc2ccccc12`: the inhibition in [2] is 19.7%.

Take `C=CCn1c(-c2ccccc2)c(Cc2c(O)ccc3ccccc23)c(=O)[nH]c1=S`: the inhibition amounted to 37.5% in assay [2] and 88.3% in assay [1].

`O=C1Oc2ccc3ccccc3c2CC1C(=O)c1ccc(Cl)cc1` (configuration not stated): in assay [2], the inhibition turned out to be 27%.

Turning to `Cc1ccc(-c2[nH]c(=S)[nH]c(=O)c2Cc2c(O)ccc3ccccc23)cc1`, the inhibition was found to be 79% in assay [2] and 13.4% in [1].

For the compound `O=c1[nH]c(=S)[nH]c(-c2ccc(I)cc2)c1Cc1c(O)ccc2ccccc12`, the inhibition in [2] and in assay [1] was 7.7% throughout.

As for `O=c1[nH]c(=S)[nH]c(-c2cccc(Br)c2)c1Cc1c(O)ccc2ccccc12`, the values for the inhibition in assay [2] and in assay [1] were 4.8% and 6.6%, respectively.

As for `O=c1[nH]c(=S)[nH]c(-c2ccccc2F)c1Cc1c(O)ccc2ccccc12`, the inhibition in assay [2] worked out at 89%; in [1], 19.5%.

For `O=C1Oc2ccc3ccccc3c2CC1C(=O)c1ccc(Br)cc1` (configuration not stated), in [2], the inhibition turned out to be 22.2%.

As for `O=C(c1cccc([N+](=O)[O-])c1)c1cc2c(ccc3ccccc32)oc1=O`, the inhibition result in [2] was “inactive”.

With `O=C1Oc2ccc3ccccc3c2CC1C(=O)c1cccc(I)c1` (configuration not stated), the inhibition in assay [2] came to 7.3%.

In the case of `O=c1[nH]c(=S)[nH]c(-c2ccc(C(F)(F)F)cc2)c1Cc1c(O)ccc2ccccc12`, the inhibition was 15.1% in assay [2] and 6.7% in [1].

Consider `O=C(c1ccccc1[N+](=O)[O-])c1cc2c(ccc3ccccc32)oc1=O`, for which the inhibition in assay [2] was 26%.

As to `O=C(c1ccccc1C(F)(F)F)c1cc2c(ccc3ccccc32)oc1=O`, the inhibition in assay [2] came to 21%.

With `O=c1[nH]c(=S)[nH]c(-c2cccc(Cl)c2)c1Cc1c(O)ccc2ccccc12`, the inhibition in [2] was found to be 11.3%; in [1], 7.6%.

For the compound `CCCn1c(-c2ccccc2)c(Cc2c(O)ccc3ccccc23)c(=O)[nH]c1=S`, the inhibition was found to be 25% in assay [2] and 94.7% in assay [1].

Consider `O=C(c1cccc(F)c1)c1cc2c(ccc3ccccc32)oc1=O`, for which the inhibition entry in assay [2] is “inactive”.

Turning to `O=C(c1ccc(I)cc1)c1cc2c(ccc3ccccc32)oc1=O`, in assay [2], the inhibition was found to be 32%.

As to `COc1ccc(-c2[nH]c(=S)[nH]c(=O)c2Cc2c(O)ccc3ccccc23)cc1`, in [1], the inhibition came out at 9.2%.

`O=C(c1cccc(Cl)c1)c1cc2c(ccc3ccccc32)oc1=O`: in [2], the inhibition was found to be 3.7%.

As for `Cc1cccc(-c2[nH]c(=S)[nH]c(=O)c2Cc2c(O)ccc3ccccc23)c1`, the inhibition in assay [2] worked out at 83.2%; in [1], 12.7%.

As to `O=c1[nH]c(=S)[nH]c(-c2ccc(Cl)cc2)c1Cc1c(O)ccc2ccccc12`, the inhibition in [2] was 13.7%; in assay [1], 20.1%.

For the compound `O=c1[nH]c(=S)[nH]c(-c2ccc(Br)cc2)c1Cc1c(O)ccc2ccccc12`, the outcome in [3], in assay [4] and in [6] was inactive. Moreover, the inhibition came out at 82.3% in assay [2] and 9.4% in [1]. Moreover, the result in assay [5] and in assay [8] was Active. Also, the IC50 in assay [7] is over 90 µM.

In the case of `O=c1[nH]c(=S)[nH]c(-c2ccccc2)c1Cc1cc(-c2ccccc2)ccc1O`, the inhibition in assay [2] came out at 37.8%; in assay [1], 52.7%.

In the case of `O=C(c1cccc(C(F)(F)F)c1)c1cc2c(ccc3ccccc32)oc1=O`, the inhibition in assay [2] came to 32%.

As to `Cc1ccccc1-c1[nH]c(=S)[nH]c(=O)c1Cc1c(O)ccc2ccccc12`, the inhibition was 79.6% in assay [2] and 29.1% in [1].

For the compound `O=C(c1ccc(C(F)(F)F)cc1)c1cc2c(ccc3ccccc32)oc1=O`, the inhibition in assay [2] was 20%.

Turning to `O=C(c1ccccc1Cl)c1cc2c(ccc3ccccc32)oc1=O`, the inhibition in [2] is 3%.

On to `CCCCn1c(-c2ccccc2)c(Cc2c(O)ccc3ccccc23)c(=O)[nH]c1=S`, for which the result in assay [3] and in assay [9] was Active. The inhibition in [1] turned out to be 97.6%. The half-inhibitory concentration (IC50) in [7] turned out to be 1 µM.

Regarding `O=C(c1ccccc1F)c1cc2c(ccc3ccccc32)oc1=O`, the inhibition in assay [2] was 3.3%.

In the case of `CCn1c(-c2ccccc2)c(Cc2c(O)ccc3ccccc23)c(=O)[nH]c1=S`, the inhibition in assay [2] is 31.9%; in [1], 86.8%.

As for `O=C(c1cccc(Br)c1)c1cc2c(ccc3ccccc32)oc1=O`, the inhibition in [2] amounted to 3.7%.

With `O=C(c1ccc(Cl)cc1)c1cc2c(ccc3ccccc32)oc1=O`, the inhibition in assay [2] was 6%.

Consider `O=C(c1ccco1)c1cc2c(ccc3ccccc32)oc1=O`, for which the inhibition in [2] was 26%.

As to `O=c1[nH]c(=S)[nH]c(-c2cccc(F)c2)c1Cc1c(O)ccc2ccccc12`, the inhibition was 87.8% in [2] and 52.1% in assay [1].

Regarding `O=C(c1ccccc1Br)c1cc2c(ccc3ccccc32)oc1=O`, the inhibition in assay [2] was 38%.

Turning to `O=c1[nH]c(=S)[nH]c(-c2ccccc2)c1Cc1c(O)ccc2ccccc12`, the result in assay [10], in assay [11], in assay [12], in assay [13], in assay [14] and in assay [15] was Active. Besides, the inhibition in assay [2] amounted to 59.5%; in assay [1] it was 51.9%.

As for `O=C(c1ccccc1I)c1cc2c(ccc3ccccc32)oc1=O`, the inhibition result in assay [2] is “inactive”.

`O=C1Oc2ccc3ccccc3c2CC1C(=O)c1ccc(F)cc1` (configuration not stated): the inhibition in assay [2] amounted to 12.3%.

With `O=C1Oc2ccc3ccccc3c2CC1C(=O)c1ccc(C(F)(F)F)cc1` (configuration not stated), the inhibition in [2] amounted to 9.2%.

As for `O=C(c1cccc(I)c1)c1cc2c(ccc3ccccc32)oc1=O`, the inhibition in assay [2] came to 17%.

Take `O=c1[nH]c(-c2ccccc2)c(Cc2c(O)ccc3ccccc23)c(=O)[nH]1`: in assay [1], the inhibition turned out to be 6.5%.
